The text below walks through data of ChEMBL document CHEMBL1138207, “Engineering of a VPAC2 receptor peptide agonist to impart dipeptidyl peptidase IV stability and enhance in vivo glucose disposal” (J Med Chem, 2006).

The target in assay [1] is T1, Pituitary adenylate cyclase-activating polypeptide type I receptor (Homo sapiens, UniProt P41586). The assay is described as follows: Displacement of [125I]PACAP27 from human PAC1 receptor expressed in CHO cells. The assay is classed as cell-based. The procedure, abridged:
(§1)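 Membranes (10 µg) from CHO cells transfected with human PAC1, VPAC1 or VPAC2 receptor were incubated with 0.1 nM 125I-PACAP27 and competing peptide for 20 min at 37 °C. Buffer: 20 mM HEPES pH 7.4, 0.5% BSA, CaCl2, bacitracin. Reactions were stopped on ice. Bound ligand was collected by filtration on PEI-treated filters and counted by scintillation. Data were fit to a single-site model.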

For assay [2], the target named is T2, Vasoactive intestinal polypeptide receptor 1 (Homo sapiens, UniProt P32241).
T2 sequence (P32241 whole entry): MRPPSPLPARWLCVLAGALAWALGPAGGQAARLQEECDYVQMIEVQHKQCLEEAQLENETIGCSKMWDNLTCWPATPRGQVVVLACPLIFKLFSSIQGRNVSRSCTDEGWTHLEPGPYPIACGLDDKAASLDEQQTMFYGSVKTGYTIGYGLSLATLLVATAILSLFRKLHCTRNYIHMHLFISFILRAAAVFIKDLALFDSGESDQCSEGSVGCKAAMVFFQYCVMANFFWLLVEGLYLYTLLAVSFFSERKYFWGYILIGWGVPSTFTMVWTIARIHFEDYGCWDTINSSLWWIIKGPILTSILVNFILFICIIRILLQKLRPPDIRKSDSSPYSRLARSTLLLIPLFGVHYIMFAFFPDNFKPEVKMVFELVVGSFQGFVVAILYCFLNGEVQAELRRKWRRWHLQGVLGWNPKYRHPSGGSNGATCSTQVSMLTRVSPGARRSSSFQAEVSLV
The assay is described as follows: Activity at human VPAC1 receptor in CHO cells by measuring cAMP accumulation. It counts as functional, cell-based. The gist of the method: (§2)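 CHO cells transfected with human PAC1, VPAC1 or VPAC2 receptor were incubated with peptide for 15 min at 37 °C. Buffer: HEPES pH 7.4 saline with 1% BSA, bacitracin and 100 µM IBMX as phosphodiesterase inhibitor. cAMP was measured by competitive 125I-cAMP scintillation proximity assay. Curves were fit to a single-site model.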
(cAMP levels reflect the balance of adenylyl cyclase and phosphodiesterase activity.)

The target of assay [3] is T2, Vasoactive intestinal polypeptide receptor 1. Kind of assay: Displacement of [125I]PACAP27 from human VPAC1 receptor expressed in CHO cells. It counts as cell-based. The gist of the method:
as §1
(Displacement assays read how much labelled ligand stays bound in the presence of the test substance.)

In assay [4] the target is T1, Pituitary adenylate cyclase-activating polypeptide type I receptor. The assay is described as follows: Activity at human PAC1 receptor in CHO cells by measuring cAMP accumulation. It counts as cell-based. The gist of the method:
as §2

T1 sequence (P41586 whole entry): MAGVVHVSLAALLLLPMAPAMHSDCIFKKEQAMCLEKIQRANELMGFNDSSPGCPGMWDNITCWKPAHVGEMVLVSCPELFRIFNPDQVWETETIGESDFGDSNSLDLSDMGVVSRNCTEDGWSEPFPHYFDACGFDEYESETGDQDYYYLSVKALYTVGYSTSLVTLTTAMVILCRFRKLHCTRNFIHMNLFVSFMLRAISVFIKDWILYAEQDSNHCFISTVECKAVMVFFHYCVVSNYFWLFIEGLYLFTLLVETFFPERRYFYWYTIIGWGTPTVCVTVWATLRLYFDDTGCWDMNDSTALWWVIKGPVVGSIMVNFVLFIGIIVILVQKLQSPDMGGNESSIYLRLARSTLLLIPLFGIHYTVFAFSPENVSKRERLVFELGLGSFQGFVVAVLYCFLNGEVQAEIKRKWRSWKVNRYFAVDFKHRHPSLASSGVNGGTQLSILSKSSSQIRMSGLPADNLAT

With `CC[C@H](C)[C@H](NC(=O)CNC(=O)[C@H](CC(=O)O)NC(=O)[C@H](CO)NC(=O)[C@@H](N)Cc1cnc[nH]1)C(=O)N[C@@H](Cc1ccccc1)C(=O)N[C@H](C(=O)N[C@@H](CC(=O)O)C(=O)N[C@@H](CO)C(=O)N[C@@H](Cc1ccc(O)cc1)C(=O)N[C@@H](CO)C(=O)N[C@@H](CCCN=C(N)N)C(=O)N[C@@H](Cc1ccc(O)cc1)C(=O)N[C@@H](CCCN=C(N)N)C(=O)N[C@@H](CCCCN)C(=O)N[C@@H](CCC(N)=O)C(=O)N[C@@H](CCSC)C(=O)N[C@@H](C)C(=O)N[C@H](C(=O)N[C@@H](CCCCN)C(=O)N[C@@H](CCCCN)C(=O)N[C@@H](Cc1ccc(O)cc1)C(=O)N[C@@H](CC(C)C)C(=O)N[C@@H](C)C(=O)N[C@@H](C)C(=O)N[C@H](C(=O)N[C@@H](CC(C)C)C(=O)O)C(C)C)C(C)C)[C@@H](C)O`, the IC50 (usually the midpoint of a concentration-inhibition curve) is 3 nM in assay [1] and 12 nM in assay [3]. Further, the EC50 (as a rule, the concentration giving half of the maximal effect) in assay [2] was 0.6 nM; in assay [4], 0.13 nM.
